# High-throughput results as filed in PubChem BioAssay.
# This is a sample that favours compounds with a hit; in the whole collection about 8.2% have one here.
# HePTP inhibitor – inhibitors of human HePTP phosphatase, primary screen, biochemical, absorbance, leukemia target; recombinant HePTP phosphatase activity, OD absorbance; inhibition, % at 20 µM; 110,000 tested, 0.64% active; in the data active = inhibition above about 50%;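 note: plate controls were vehicle for no effect and reference inhibitor for full effect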
# M1 agonist – M1 muscarinic receptor agonists, primary screen, CHO-M1 cells, Fluo-4 calcium, agonist mode; Muscarinic acetylcholine receptor M1; Fluo-4 calcium fluorescence; stronger effect = higher value; B-score at 10 µM; 64,000 tested, 3% active; AID 626, 2007;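 active = fluorescence rise, raw or as B-score row- and column-corrected plate score, outside the 99.7% band of its plate's samples, either direction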
# RORA act – activators of orphan receptor RORA, primary screen, cell-based, luminescence | Nuclear receptor ROR-alpha (Homo sapiens), P35398 | CHO-K1 Gal4-RORA LBD luciferase reporter; percent increase over mock-subtracted basal signal | activation, % at 10 µM | 65,000 tested, 1.5% active | AID 560, 2006;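 active = activation above the mean of all tested compounds plus 3 SD, cut at about 49% in these data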;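 note: 0% = DMSO-treated RORA cells and 100% = added signal equal to DMSO minus mock-transfected cells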
# SF1 activator – activators of human SF-1, primary screen, cell-based, CHO-K1, Gal4-SF-1 LBD, luciferase luminescence | Steroidogenic factor 1 (Homo sapiens), Q13285 | CHO-K1 Gal4-SF-1 LBD luciferase reporter; % increase over DMSO SF-1-specific signal | activation, % at 10 µM | 65,000 tested, 1.9% active | AID 522, 2006;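 active = activation above the mean activation of all tested compounds plus 3 SD, cut at about 50% in these data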
# Target sequence (Q13285 whole entry, looked up, the tested form may be a part): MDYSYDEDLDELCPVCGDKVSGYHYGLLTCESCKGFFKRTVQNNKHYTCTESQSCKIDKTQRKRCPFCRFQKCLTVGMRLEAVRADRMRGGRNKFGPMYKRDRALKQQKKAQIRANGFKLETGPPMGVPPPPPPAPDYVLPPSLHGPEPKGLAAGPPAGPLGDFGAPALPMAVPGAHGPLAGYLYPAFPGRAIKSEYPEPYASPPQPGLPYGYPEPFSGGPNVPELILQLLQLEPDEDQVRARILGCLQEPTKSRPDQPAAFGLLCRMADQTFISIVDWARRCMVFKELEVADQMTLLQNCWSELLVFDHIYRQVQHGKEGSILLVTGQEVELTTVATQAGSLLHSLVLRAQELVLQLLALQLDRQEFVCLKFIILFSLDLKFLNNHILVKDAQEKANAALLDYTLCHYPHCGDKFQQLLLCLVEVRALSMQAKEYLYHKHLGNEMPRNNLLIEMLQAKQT
#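 Test system: CHO-K1 cells co-transfected with Gal4 DBD–human SF-1 LBD, 5xGal4 luciferase reporter. Quantity: 4,000 cells per well. Compound: 10 µM only. Incubation: compound added 1 h post-seeding, 20 h exposure at 37 °C, 5% CO2. Detection: SteadyLite luciferase luminescence. Replication: one test per compound.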
# M1 antagonist – antagonists of rat M1 muscarinic receptor | 64,000 tested, 3.4% active | B-score at 10 µM | CHO-M1 cells, Fluo-4 calcium, ACh EC80 antagonist mode; stronger effect = lower value | Muscarinic acetylcholine receptor M1 (Rattus norvegicus), P08482 | AID 628, 2007;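 active = calcium fluorescence response, raw or row-and-column corrected B-score, differing from the plate sample mean either way at a set confidence level, mostly lower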
# D1 mod – D1 CRE-luciferase signal change, two-sided – cell-based, HEK293 D1, dopamine EC30, D1 allosteric modulator project, primary screen; D(1A) dopamine receptor (Homo sapiens), P21728; B-score at 10 µM; 58,000 tested, 5.9% active; dopamine EC30 potentiation; actives deviate in either direction; AID 641, 2007;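 active = luminescence count or its row- and column-corrected plate score outside the 99.7% band of the plate's sample wells, on either side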
# M1 antag conf – rat M1 muscarinic receptor antagonists, confirmation, CHO cells, Fluo-4 calcium, duplicate; AID 677, 2007; shares compounds with M1 antagonist; 1,700 tested, 43% active; ACh EC80 antagonism; stronger effect = lower value; calcium response (max-min fluorescence) at 10 µM;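 active = calcium response below the same-plate mean of wells given acetylcholine alone at its 80%-effect dose, minus 3 SD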;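 note: raw fluorescence intensity difference in arbitrary instrument units and not normalized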
# mGluR4 antag – human mGluR4 response to M1 antagonist hits, M1 allosteric modulator project, cell-based, antagonist mode, secondary assay 1 | shares compounds with M1 antagonist | CHO-mGluR4 calcium flux, Fluo-4 fluorescence, glutamate EC80; stronger effect = lower value | fluorescence response (max-min) at 10 µM | 1,700 tested, 0.9% active;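 active = fluorescence response below the plate's average for near-maximal glutamate wells, less 3 SD of those wells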;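 note: raw unnormalized fluorescence span taken in the window right after glutamate addition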
# * hit, by the source's call; / = no result shown.
SMILES,HePTP inhibitor,M1 agonist,RORA act,SF1 activator,M1 antagonist,D1 mod,M1 antag conf,mGluR4 antag
CN1C=CC=C/C1=C1\SC(=S)N(C2CCCCC2)C1=O,-1.7,-0.0364,/,/,-6.09*,0.281,488*,261
CCc1ccc(C(=O)N2CCN(c3ccc(F)cc3)CC2)s1,-4.0,-1.4,12.5,6.4,-6.53*,-0.74,507*,229
Cc1sc2ncnc(NCC(c3ccco3)N(C)C)c2c1C (stereo not drawn),5.3,-0.81,-29.5,-4.7,-21.4*,0.0223,582,245
CCOC(=O)C(C)n1cnc2sc3c(c2c1=O)CCC3 (stereo not drawn),10.4,0.0704,1.9,-3.7,-0.0169,0.201,/,/
Cn1c(=O)oc2cc(S(=O)(=O)NCc3ccco3)ccc21,26.9,0.0178,-8.0,2.2,-3.37*,0.78,690,237
Oc1ccc(Nc2nc(NCC3CCCO3)c3ccccc3n2)cc1 (stereo not drawn),9.6,0.605,5.8,-5.3,-5.71*,-2.88*,483*,237
Cc1ccc(NC(=O)c2ccccc2[N+](=O)[O-])c(C)c1,11.8,/,/,/,/,/,/,/
O=C1CC(N2CCN(c3ccccc3Cl)CC2)C(=O)N1c1cccc(F)c1 (stereo not drawn),5.5,0.543,-27.6,3.7,-1.74*,-1.1,650,229
O=C(O)c1ccccc1-c1ccc(/C=N/n2cnnc2)o1,-0.5,/,/,/,/,/,/,/
O=C(Nc1sccc1C(=O)N1CCOCC1)c1cccnc1,3.4,-0.138,-1.5,1.8,-5.07*,-0.419,623,245
CN(C)C(=O)CSc1nnc(CCN)o1,7.3,0.167,-13.5,3.2,0.532,/,/,/
CCN(CC)c1ccc(/C=N/n2nnnc2N)c(O)c1,8.3,1.11,26.5,20.5,-0.448,0.447,/,/
O=C(CC(c1ccccc1O)N1CCCCC1)N1CCCCC1 (stereo not drawn),2.5,1.01,/,/,-17*,0.174,84*,242
CCOC(=O)c1c(NC(=S)NC(C)=O)sc2c1CCC2,-6.0,/,/,/,/,/,/,/
Cc1cc(N2CCN(C/C=C/c3ccccc3)CC2)n2ncnc2n1,14.2,-0.321,-17.2,-6.8,-1.57*,-0.658,525,231
O=C(NC1CCCCC1)c1noc2c1CCCCC2,10.9,0.216,44.1,43.1,-1.9*,-0.109,598,266
Cn1c(CN2CCCCC2)nc2cc(NC(=O)c3ccc(F)cc3)ccc21,-0.9,0.0891,1.6,3.5,-0.956,-2.27,/,/
CCOC(=O)c1cnn(-c2ncnc3sc4c(c23)CCC4)c1N,5.2,-1.71,5.3,-3.7,-2.69*,-0.114,617,204
Cc1ccc(Cn2c(SCCN3CCCCC3)nc3c2c(=O)n(C)c(=O)n3C)cc1,-1.6,-2.02,11.1,-7.9,-3.9*,1.18,267*,247
COc1ccc(-c2noc(CCC(=O)NCC3CCN(Cc4cccc(C)c4)CC3)n2)cc1,2.3,3.42,-10.7,20.7,-3.59*,-0.205,399*,240
O=C(NCCO)c1cc2ccccc2c(=O)s1,4.5,-0.203,-4.1,-7.9,-0.00474,-0.0364,/,/
CCC(=O)Nc1ccc(NC(=O)CN2CCCC(C)C2)c(Cl)c1 (stereo not drawn),2.3,-1.35,-0.1,-7.7,-2.81*,-0.0574,613,201
O=C(Nc1ccc(S(=O)(=O)Nc2ccc(Cl)cc2)cc1)C1CCCO1 (stereo not drawn),8.7,-0.149,-23.7,5.7,-1.15*,0.0573,575,297
Cc1nn(C)c(C)c1S(=O)(=O)Nc1ccc2c(c1)OCO2,-6.1,0.212,5.9,-13.3,-5.93*,-1.02,559,203
CNc1oc(-c2cccs2)nc1C#N,4.5,-0.971,2.1,12.8,0.764,/,/,/
SMILES,HePTP inhibitor,M1 agonist,RORA act,SF1 activator,M1 antagonist,D1 mod,M1 antag conf,mGluR4 antag
CCOc1cc(C#N)c(NC(=O)c2ccco2)cc1OCC,4.2,0.726,37.8,1.3,-11.1*,0.784,623,185
COCCNc1nc(SCC(=O)N2CCN(c3ccccc3OC)CC2)nc2ccccc12,12.0,6.21,-7.6,-4.1,-3.43*,0.2,503*,222
O=C(CN1C(=O)c2ccccc2C1=O)N1CCCCC1,2.7,-0.271,2.5,3.5,-0.0651,/,/,/
c1cncc(-c2nc(-c3ccco3)cs2)c1,-1.9,0.14,-5.8,-9.3,-0.013,1.07,/,/
CCOC(=O)c1c(C)[nH]c(C(C)=O)c1C,8.8,-0.473,-22.9,-0.6,0.0913,0.464,/,/
CCCN(CCC)CCNc1c(N2CCN(C(=O)OCC)CC2)c(=O)c1=O,0.8,-0.0586,-2.7,-0.8,-0.418,/,/,/
Cc1cc(-c2nc3ccccc3[nH]2)c2ccccc2n1,-11.1,/,/,/,/,/,/,/
Cc1ccc(SCc2[nH]nc3c2C(c2ccc(C)o2)C(C#N)=C(N)O3)cc1 (stereo not drawn),7.0,-0.392,5.4,3.5,0.327,-0.218,/,/
O=C(c1cc(Cl)ccc1Cl)n1nnc2ccccc21,-0.3,/,/,/,/,/,/,/
CCOC(=O)N1CCN(C(=O)C2CCN(Cc3nc(-c4ccccc4C)oc3C)CC2)CC1,1.9,-0.723,3.5,-12.3,-3.04*,-0.142,538,224
CC1(C)Nc2ccccc2N(CC(=O)N2CCCCC2)C1=O,-11.1,-0.064,9.4,15.1,-1.26*,0.00518,687,237
CCOC(=O)N1CCN(C(=O)C2CCCN(Cc3nc(-c4ccc(Cl)cc4)oc3C)C2)CC1 (stereo not drawn),8.7,0.482,-3.2,15.8,-3.78*,-2.6,343*,233
Clc1ccccc1-c1nnc2sc(-c3ccncc3)nn12,-3.6,0.0217,-18.0,4.2,0.677,4.1,/,/
CCCC(=O)N1CCN(Cc2ccccc2)CC1,4.6,/,/,/,/,/,/,/
COc1cc(NC(=O)c2ccc(NS(=O)(=O)c3c(C)noc3C)cc2)cc(OC)c1,-0.4,-0.511,-7.5,-13.8,-0.452,-1.98,/,/
Cc1ccc2cc(CN(CC3CCCO3)S(=O)(=O)c3c(C)ccc4nsnc34)c(=O)[nH]c2c1 (stereo not drawn),4.1,-0.733,-12.4,6.0,-0.168,-0.0603,/,/
CCCCOc1ccc(CN2CCC(O)CC2)cc1,5.0,-0.329,-11.9,4.3,-2.2*,0.0401,518,257
